This note sets out measurements from PubChem BioAssay AID623976 (Vanderbilt High Throughput Screening Facility, 2012).

The structures appear in SMILES notation.

This experiment has as its target G protein-activated inward rectifier potassium channel 4 (Homo sapiens) + G protein-activated inward rectifier potassium channel 1 (Homo sapiens) (UniProt P48544+P48549). Description: activation of Ba2+-sensitive GIRK1/4 currents – HEK-293 hGIRK1/4, whole-cell patch clamp, confirmation (AID 623976). The note with it: HEK-293 hGIRK1/4, whole-cell patch clamp Ba2+-sensitive current. A digest of the protocol:
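Assay system: HEK-293 cells stably expressing human GIRK1/4 channels. Buffer or medium: 20K external solution, KCl pipette solution. Dosing: compound tested at multiple concentrations. Schedule: recording 24-72 h post-plating. Measured by: whole-cell voltage clamp at -70 mV, 2 mM BaCl2-sensitive current.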
In general terms: Patch clamp records ionic current or voltage across a cell membrane.

One may read the EC50 as the midpoint of the concentration-response curve.

Chain of G protein-activated inward rectifier potassium channel 4 (Homo sapiens) + G protein-activated inward rectifier potassium channel 1 (Homo sapiens) (P48544 whole entry, looked up): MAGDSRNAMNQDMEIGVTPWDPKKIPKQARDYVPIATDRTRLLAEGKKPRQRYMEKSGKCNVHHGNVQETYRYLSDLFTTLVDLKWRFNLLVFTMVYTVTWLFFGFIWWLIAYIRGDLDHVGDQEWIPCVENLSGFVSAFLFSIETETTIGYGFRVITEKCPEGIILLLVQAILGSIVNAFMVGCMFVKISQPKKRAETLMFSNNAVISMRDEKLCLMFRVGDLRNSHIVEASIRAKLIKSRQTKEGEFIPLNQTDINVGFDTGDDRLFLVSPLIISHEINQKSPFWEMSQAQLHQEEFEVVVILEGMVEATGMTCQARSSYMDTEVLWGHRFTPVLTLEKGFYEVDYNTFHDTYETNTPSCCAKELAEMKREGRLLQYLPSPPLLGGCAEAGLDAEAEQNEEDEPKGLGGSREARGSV
Chain of G protein-activated inward rectifier potassium channel 4 (Homo sapiens) + G protein-activated inward rectifier potassium channel 1 (Homo sapiens) (P48549 whole entry, looked up): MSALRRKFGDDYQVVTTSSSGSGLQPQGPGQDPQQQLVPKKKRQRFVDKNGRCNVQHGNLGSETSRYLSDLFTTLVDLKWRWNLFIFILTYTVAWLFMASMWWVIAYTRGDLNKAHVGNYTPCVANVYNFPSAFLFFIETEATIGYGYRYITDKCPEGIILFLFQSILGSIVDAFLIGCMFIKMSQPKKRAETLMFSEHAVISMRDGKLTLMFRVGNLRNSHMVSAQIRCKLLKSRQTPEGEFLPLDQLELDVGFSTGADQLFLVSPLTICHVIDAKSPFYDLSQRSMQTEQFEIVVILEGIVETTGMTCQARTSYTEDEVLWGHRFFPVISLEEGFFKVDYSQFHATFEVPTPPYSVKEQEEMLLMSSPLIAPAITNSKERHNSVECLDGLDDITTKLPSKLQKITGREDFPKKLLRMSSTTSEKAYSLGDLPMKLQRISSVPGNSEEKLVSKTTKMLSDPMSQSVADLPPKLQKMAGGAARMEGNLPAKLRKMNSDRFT

Turning to `Cc1cc(NC(=O)Nc2ccc(F)c(F)c2)n(-c2ccccc2)n1`, the EC50 is 1590 nM.
